High-throughput results from PubChem.
The list is not random: actives were taken first. Their share in the collection is about 1%.
KLK5 inh: blocks human kallikrein 5 protease activity | actives 0.59% (n = 210,000) | inhibition, % at 5 µM | AID 873 | Q9Y337 | recombinant hK5, fluorogenic AMC substrate cleavage;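 active = inhibition of 40% or more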;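 also: 0% = enzyme controls without compound and 100% = no-enzyme blanks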
FXIa inh 1536: blocks human coagulation factor XIa protease activity. P03951. purified FXIa, Boc-Glu-Ala-Arg-AMC fluorogenic substrate. inhibition, % at 5 µM. actives 0.14% (n = 220,000). AID 798;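 active = inhibition of at least 40%; inactive = inhibition below 40%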;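 also: fluorescence of freed AMC excited at 355 nm; 0% = enzyme without compound and 100% = no enzyme blank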
thrombin 1536: thrombin (human) inhibition; alpha-thrombin, Boc-VPR-AMC fluorogenic substrate cleavage; inhibition, % at 5 µM; actives 0.26% (n = 220,000);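 active = inhibition at or above 40%; inactive = inhibition below 40%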;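 also: 0% = enzyme with no compound and 100% = wells without enzyme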
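Material: human alpha-thrombin protein. Incubation: reaction at ambient temperature. Technique: fluorescence of released AMC, ex 355 nm, em 460 nm. Control set: no-compound enzyme wells and no-enzyme blanks. Also added: Boc-VPR-AMC substrate, 15 µM final. Buffer or medium: pH 7.5 Tris (50 mM) with NaCl 150 mM, Tween 20 0.05%.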
FXIIa inh: inhibitors of human coagulation factor XIIa; P00748; purified FXIIa, Boc-QGR-AMC fluorogenic substrate, 2 h; inhibition, % at 5 µM; actives 0.3% (n = 220,000); AID 800; in the data active = inhibition above about 40%;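 also: 0% = enzyme with no compound and 100% = blank without enzyme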
Target sequence (P00748 20-372 limits assumed): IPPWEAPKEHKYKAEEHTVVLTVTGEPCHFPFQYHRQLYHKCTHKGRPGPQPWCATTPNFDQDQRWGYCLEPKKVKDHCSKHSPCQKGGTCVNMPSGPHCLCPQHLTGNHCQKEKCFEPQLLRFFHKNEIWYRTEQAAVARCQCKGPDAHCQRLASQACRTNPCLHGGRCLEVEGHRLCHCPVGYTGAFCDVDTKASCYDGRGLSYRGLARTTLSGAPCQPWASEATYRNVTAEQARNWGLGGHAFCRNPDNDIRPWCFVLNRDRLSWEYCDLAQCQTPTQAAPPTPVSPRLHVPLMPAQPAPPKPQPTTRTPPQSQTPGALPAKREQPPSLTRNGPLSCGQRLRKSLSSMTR
Target sequence (P00748 373-615 limits assumed): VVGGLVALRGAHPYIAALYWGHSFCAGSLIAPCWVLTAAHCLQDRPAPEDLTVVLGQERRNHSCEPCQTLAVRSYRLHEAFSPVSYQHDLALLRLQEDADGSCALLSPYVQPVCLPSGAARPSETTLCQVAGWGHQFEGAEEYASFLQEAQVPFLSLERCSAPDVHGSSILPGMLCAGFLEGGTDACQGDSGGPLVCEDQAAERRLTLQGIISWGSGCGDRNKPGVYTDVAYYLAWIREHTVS
* = called active by the depositor; . = not tested or not shown.

SMILES | KLK5 inh | FXIa inh 1536 | thrombin 1536 | FXIIa inh
COc1ccc(N2CC(C(=O)Nc3ncccc3C)CC2=O)cc1 (stereo not given) | 62.5* | 12.0 | 16.1 | 15.9
Cc1[nH]c(=O)[nH]c(=O)c1/C=N/NC(=O)[C@H](CC(C)C)NC(=O)OC(C)(C)C | -20.0 | -2.9 | 1.6 | 7.2
Cc1cc(C)c(S(=O)(=O)N2CCCOC2CNC(=O)C(=O)NCc2cccnc2)c(C)c1 (stereo not given) | -2.2 | -2.0 | -1.0 | 11.0
CCCOc1ccc(N2CC(C(=O)Nc3ncccc3C)CC2=O)cc1 (stereo not given) | 5.9 | 19.9 | 7.5 | 13.8
CCOc1ccc(NC(=O)CN2C(=O)CSC(C)C2=O)cc1 (stereo not given) | -6.6 | -8.4 | -29.4 | 1.5
CNC(=O)NNC(=O)c1nc(-c2ccccc2)c(C)o1 | 42.3* | 33.0 | 24.5 | 26.9
O=C(NCc1ccco1)C1CC(c2ccccc2C(F)(F)F)=NO1 (stereo not given) | 19.2 | 71.7* | 20.8 | 20.5
CC1=CCC2C(=O)N(C(C)c3ccccc3)C(=O)C2C1 (stereo not given) | -6.3 | 63.8* | 0.8 | 12.9
Cc1oc(C(C)(C)C)cc1C(=O)Nc1ccc2c(c1)OCO2 | 1.3 | -2.9 | 1.3 | 8.4
NC(=S)NC1CC2C=CC1C2 (stereo not given) | -1.7 | -0.3 | -5.5 | 3.2
COc1ccc(N2C(=O)C(Cl)=C(N3CCCC3)C2=O)cc1 | -23.2 | 7.0 | 1.6 | 13.4
CCC/S(C)=N/S(=O)(=O)c1ccc(C)cc1 (stereo not given) | 48.0* | 37.6 | 10.2 | 11.1
O=C(c1cnccn1)N1CCc2ccccc2C1 | -20.3 | -23.3 | 1.3 | -3.2
CC(=O)N(C)C(c1ccc(N(C)C)cc1)c1nnnn1-c1c(C)cccc1C (stereo not given) | -14.1 | 3.8 | -4.6 | 0.4
COc1ccc(N2CCN(C(=O)CSc3ncnc4c3cnn4-c3ccccc3C)CC2)cc1 | 33.0 | 2.4 | 11.0 | 0.0
COc1ccc(C2SCC(=O)N2c2c(C)n(C)n(-c3ccccc3)c2=O)cc1 (stereo not given) | -14.4 | 4.5 | 6.9 | 17.1
C=CCN1C(=O)C(C(C)CC)NC1=S (stereo not given) | 87.7* | 35.8 | 40.7* | 23.4
Cn1c(CSCc2ccc(Cl)cc2)n[nH]c1=S | -3.6 | -6.4 | -4.6 | .
Cc1noc(C)c1COc1ccc(C(=O)OCC(=O)NC2CCCCC2C)cc1 (stereo not given) | 42.6* | 6.4 | 19.7 | 10.2
Cc1nn(-c2ccccc2)c(Cl)c1/C=N/NC(=O)CCNc1n[nH]c(=O)[nH]c1=O | 0.8 | 1.3 | -6.0 | 6.7
CCN(CC)S(=O)(=O)c1ccc(/C=C/C(=O)Nc2ccc(N3CCOCC3)cc2)cc1 | 1.9 | 3.3 | 2.2 | 13.4
COCc1ccc(C(=O)N2CCCC(CCC(=O)NCc3ccccc3F)C2)o1 (stereo not given) | . | -0.4 | -0.3 | 7.8
O=C(Nc1ccc(F)cc1F)c1ccc(-n2cccn2)nc1 | -0.4 | -4.3 | -1.8 | 3.5
Cc1ccc(NC(=O)CN(c2ccccc2)S(=O)(=O)N(C)C)cc1C | 43.0* | 9.2 | 28.5 | 20.3
CCOc1ccc(NC(=O)CS(=O)(=O)c2cn(CC)c3ccccc23)cc1 | -0.7 | 10.9 | 2.4 | 14.0
SMILES | KLK5 inh | FXIa inh 1536 | thrombin 1536 | FXIIa inh
CC(C)(C)NC(=O)C(c1ccco1)N(Cc1ccc(F)cc1)C(=O)c1snc(C(N)=O)c1N (stereo not given) | -31.8 | -5.0 | -4.1 | 3.5
CC(=O)Nc1ccc(S(=O)(=O)n2cnc3cc(C)c(C)cc32)cc1 | 92.1* | -0.8 | 104.4* | 11.9
CC(C(=O)OCc1nnc(-c2ccccc2)o1)N1C(=O)C2CCCCC2C1=O (stereo not given) | 10.3 | 5.7 | 12.9 | 16.9
Cc1nn(-c2ccccc2)c(N)c1C(O)(CC(=O)C(F)(F)F)C(F)(F)F (stereo not given) | -20.1 | 6.6 | -2.5 | 6.3
CN(C)c1ccc(P(=O)(OCc2ccccc2)C(O)c2ccncc2)cc1 (stereo not given) | -9.0 | 10.8 | 3.1 | 22.9
O=C1CCCC/C1=N\Nc1ccc(OCc2ccccc2)cc1 | -4.8 | 0.1 | -6.7 | 2.6
COc1cc(/C=C/C(=O)OCC(=O)NC(=O)NC(C)C)ccc1O | -2.0 | -2.1 | -15.1 | -0.4
CSc1ccccc1C(=O)C1CCCN(S(=O)(=O)N(C)C)C1 (stereo not given) | 38.8 | 33.1 | 13.2 | 102.5*
c1ccc(-c2n[nH]c3c2CCC3)cc1 | 50.5* | 7.5 | 12.0 | 19.8
CC(C)CC(=O)Nc1ccccc1N1CCCC1 | 71.6* | -4.1 | 20.2 | 26.4
CCOc1ccc(NC(=S)N2CCC(C(N)=O)CC2)cc1 | -10.7 | 7.4 | -1.0 | 9.7
Oc1ccc(-c2cccc(-c3ccc(O)cc3)n2)cc1 | 46.7* | -8.6 | -5.7 | -2.0
N#Cc1sc2nc(-c3ccccc3)cc(C(F)(F)F)c2c1N | 24.0 | 26.0 | 50.0* | 22.5
Cc1nc2ncnn2c(C)c1C/C=C/c1ccccc1 | -3.4 | -4.6 | -4.6 | 3.6
Nc1nc2ccccc2n1C(=O)c1ccco1 | 41.1* | 5.0 | 44.3* | -2.9
COc1ccc(N2CC(C(=O)Nc3nnc(SCC(=O)c4ccccc4)s3)CC2=O)cc1 (stereo not given) | 62.6* | 10.9 | 24.2 | 14.8
COc1cc(S(=O)(=O)N2CCOCC2)ccc1NC(=O)COC(=O)COc1ccccc1 | -1.9 | -0.8 | 50.2* | 4.7
CCCCCC(=O)Nc1cccc(C2=NOC3(C2)C[C@@H](C(N)=O)N(C(=O)c2cc([N+](=O)[O-])cc([N+](=O)[O-])c2C)C3)c1 (stereo not given in full) | 13.6 | 40.5* | 14.4 | 24.5
Cc1ccccc1NC(=O)c1cccc2nc3ccccc3nc12 | 14.3 | 13.2 | 0.9 | 44.2*
CC1CCCN(C(=O)C2CCCN(S(=O)(=O)c3cccc4nsnc34)C2)C1 (stereo not given) | -14.4 | -1.3 | -9.8 | 44.1*
O=C(CN(Cc1cccs1)C(=O)CCC(=O)Nc1nccs1)NCc1ccccc1 | 104.6* | 7.6 | 16.7 | 106.8*
O=C(Nc1ccccc1N1CCOCC1)c1cccc(F)c1 | 7.2 | 1.2 | -1.8 | 14.1
COc1cc(-c2nnco2)cc(OC)c1OC | 38.1 | 34.4 | -1.8 | 47.4*
CC(C)c1nc2oc3c(N(C)CCO)ncnc3c2c2c1CCC2 | 1.6 | -5.2 | -4.5 | 1.4
CC(Sc1nnc(-c2cc3ccccc3o2)n1-c1ccccc1)C(=O)O (stereo not given) | -15.7 | -11.4 | 46.6* | -0.9
SMILES | KLK5 inh | FXIa inh 1536 | thrombin 1536 | FXIIa inh
COCCn1c(SCC(=O)Nc2sc(C)c(C)c2C#N)nnc1-c1ccc(OC)cc1 | 128.1* | -12.2 | 1.5 | -6.1
O=C(c1ccc2c(c1)OCO2)C1CCCN(C2CCN(CCc3ccccc3)CC2)C1 (stereo not given) | -2.3 | -4.0 | -5.6 | 9.3
O=C(C[n+]1cnn(CC(=O)c2ccc(Cl)cc2Cl)c1)c1ccc([N+](=O)[O-])cc1 | 0.1 | 3.6 | 51.2* | 7.1
CCOC(=O)c1sc(NS(=O)(=O)c2cc(C)ccc2C)nc1C | 40.5* | 14.0 | 30.4 | 21.7
CC(=O)c1c(C(C)=O)c(C)n(Cc2ccccc2)c1C | 13.5 | 0.7 | 2.0 | 14.9
Cc1cccc(NC(=O)CSc2nc(C)c(Cc3ccccc3)c(=O)[nH]2)c1C | . | 0.5 | 0.2 | 7.9
Cc1ccc(Cn2cc(/C=N/NC(=O)Cc3nnc(NC(=O)c4ccc(C)cc4)s3)c3ccccc32)cc1 | 9.8 | 27.6 | 31.4 | 40.1*
COc1ccc(OC)c(NC(=O)CC(NC(C)=O)c2ccccc2)c1 (stereo not given) | 1.1 | -0.8 | 10.4 | 9.9
COC(=O)NCC(c1ccco1)N1CCN(c2ccc(OC)cc2)CC1 (stereo not given) | -28.0 | -9.0 | -1.1 | -9.2
